Measurements of several laboratories.
Target: Activin receptor type-1B (ACVR1B, Homo sapiens, UniProt P36896)
Sequence (P36896 24-505, as in one of the studies): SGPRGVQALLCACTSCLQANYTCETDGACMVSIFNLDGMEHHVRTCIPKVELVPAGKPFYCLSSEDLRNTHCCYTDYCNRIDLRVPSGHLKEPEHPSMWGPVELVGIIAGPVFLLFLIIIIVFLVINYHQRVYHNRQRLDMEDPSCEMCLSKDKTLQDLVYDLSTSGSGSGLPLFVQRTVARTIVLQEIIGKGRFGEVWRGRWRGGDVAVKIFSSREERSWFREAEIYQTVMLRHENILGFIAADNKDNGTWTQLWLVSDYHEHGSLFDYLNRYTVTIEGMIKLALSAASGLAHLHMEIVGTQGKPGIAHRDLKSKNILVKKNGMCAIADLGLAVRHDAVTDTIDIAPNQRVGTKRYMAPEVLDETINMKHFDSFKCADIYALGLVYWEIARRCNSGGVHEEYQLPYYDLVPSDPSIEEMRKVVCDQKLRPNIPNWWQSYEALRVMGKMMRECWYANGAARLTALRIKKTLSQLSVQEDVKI

| Compound | effect on | action | technique | concentration | measurement | value |
| --- | --- | --- | --- | --- | --- | --- |
| Cn1c2c(c3ccc(Cl)c(Cl)c31)C(C#N)C(C)(C)NC2=O (stereo not drawn) | thermal stability | – | DSF | 10 µM | ΔTm | 2.9 °C |
| O=C(CSc1nc2nccnc2c(=O)n1CCc1ccccc1)Nc1nccs1 | enzyme activity | inhibitor | – | 10 µM | inhibition | 4% |
| O=C(O)[C@@H]1[C@@H](Cn2nnc3ccccc3c2=O)CC[C@H]1C(=O)c1ccc(OCCC2CCOCC2)cc1 | cell-free assay | – | competition with immobilised ligand | 1 µM | remaining binding | 100% |
| CCCOc1ccc(OC)c(F)c1C(=O)c1ccc(C(=O)N[C@@H]2CNC[C@H]2NC(=O)c2ccc3[nH]ncc3c2)cc1 | enzyme activity | inhibitor | – | 10 µM | remaining activity | 91% |
| C[C@@H](c1cccc(C#N)c1)n1cc(Cl)cc(C(N)=O)c1=N | cell-free assay | – | competition with immobilised ligand | 1 µM | remaining binding | 100% |
| Cc1ccc(C(=O)Nc2ccc(CN3CCN(C)CC3)c(C(F)(F)F)c2)cc1C#Cc1cnc2cccnn12 | enzyme activity | – | – | 23.5 nM | remaining activity | 100% |
| O=C(N1CCS(=O)(=O)CC1)N1C[C@H](c2ccc(OC(F)(F)F)cc2)C[C@H](c2nc(C3CC3)no2)C1 | cell-free assay | – | competition with immobilised ligand | 1 µM | remaining binding | 100% |
| O=C1NC(=O)c2cc(Nc3ccc(F)cc3)c(Nc3ccc(F)cc3)cc21 | cell-free assay | – | – | 0.5 µM | remaining signal | 94.2% |
| Cn1c2c(c3ccc(Cl)c(Cl)c31)C(C#N)C1(CCOCC1)NC2=O (stereo not drawn) | thermal stability | – | DSF | 10 µM | ΔTm | 0.2 °C |
| CC(C)(C)c1nc2c(s1)c1nc(N)ncc1c1ccc(NS(=O)(=O)c3c(F)cccc3F)c(F)c12 | enzyme activity | inhibitor | radiometric | 1 µM | remaining activity | 84% |
| Cn1c2c(Cl)c(Cl)ccc2c2cc(N)[nH]c(=O)c21 | thermal stability | – | DSF | 10 µM | ΔTm | 3.9 °C |
| CS(=O)(=O)c1cc(C2(NC(=O)c3cncc4c3cnn4-c3ccc(F)cc3)CC2)ccn1 | cell-free assay | – | competition with immobilised ligand | 1 µM | remaining binding | 100% |
| O=C(Nc1cnn(-c2csc(C(=O)NC3COC3)c2)c1)Nc1ccccc1Cl | enzyme activity | inhibitor | – | 5 µM | remaining activity | 124% |
| Cn1c2c(c3ccc(Cl)c(Cl)c31)C(C#N)C1(CCNCC1)NC2=O (racemic) | thermal stability | – | DSF | 10 µM | ΔTm | -0.1 °C |
| CCN(CC)CCNC(=O)c1c(C)[nH]c(/C=C2\C(=O)Nc3ccc(F)cc32)c1C | cell-free assay | – | – | 0.5 µM | remaining signal | 101% |
| Cc1ccc(NC(=O)c2ccc(C)c(C(F)(F)F)c2)cc1C#Cc1nn(C2CCC(O)CC2)c2ncnc(N)c12 (stereo not drawn) | cell-free assay | – | – | 10 µM | remaining signal | 79% |
| Cc1cnc(NC2CCOCC2)nc1-n1cnc(C(=O)NC(CN)c2cc(F)cc(Cl)c2)c1 (stereo not drawn) | enzyme activity | inhibitor | radiometric | 1 µM | remaining activity | 109% |
| C[C@H](c1ccc(F)cc1)N(Cc1cccc(C(=O)O)c1)C(=O)c1cnc2ccccc2c1 | cell-free assay | – | competition with immobilised ligand | 1 µM | remaining binding | 100% |
| CNC(=O)c1cc(Oc2ccc(NC(=O)Nc3ccc(Cl)c(C(F)(F)F)c3)cc2)ccn1 | cell-free assay | inhibitor | – | 0.3 µM | inhibition | -6% |
| CO[C@@H](C)c1c(Nc2ccc([C@H](N(C)C(=O)C3CCS(=O)(=O)CC3)C(F)(F)F)cc2)cnc2cc(Cl)nn12 | cell-free assay | – | competition with immobilised ligand | 1 µM | remaining binding | 72% |
| COc1cc(-c2cc(-c3ccc(N4CCNCC4)cc3)cnc2C)cc(OC)c1OC | enzyme activity | inhibitor | – | 0.1 µM | inhibition | 9% |
| O=c1cc(-c2cccc3c2Sc2ccccc2S3)oc(N2CCOCC2)c1 | enzyme activity | inhibitor | – | 0.5 µM | remaining activity | 114% |
| CN(C)C1CCN(CC#Cc2nn(C3CCCC3)c3nc(NCc4ccccc4)ncc23)C1 (stereo not drawn) | enzyme activity | inhibitor | FRET | 0.1 µM | inhibition | 0% |
| COc1cc2ncnc(Nc3ccc(Oc4ccccc4)cc3C)c2cc1OC | enzyme activity | inhibitor | – | 1 µM | inhibition | -2% |
| CN1CCC2(CC1)NC(=O)c1c(c3ccc(Cl)c(Cl)c3n1C)C2C#N (racemic) | thermal stability | – | DSF | 10 µM | ΔTm | 0.3 °C |
| O=C(NC[C@@H]1[C@H]2CN(C(=O)OCc3cc(C(F)(F)F)cc(C(F)(F)F)c3)C[C@@H]12)c1ccc2[nH]nnc2c1 | cell-free assay | – | competition with immobilised ligand | 1 µM | remaining binding | 100% |
| COc1cc(Cl)c(C(=O)N[C@@H](CN[C@H]2CC[C@@H](N)CC2)Cc2ccc(C#N)cc2)cc1-c1ccc(CN[C@H](C)c2ccc(C)cc2)o1 | enzyme activity | inhibitor | – | 1 µM | remaining activity | 92% |
| Cc1cc(NC(=O)c2cccc3cc(-c4cccc5[nH]nc(N)c45)ccc23)ccc1F | enzyme activity | inhibitor | – | 0.1 µM | activity vs control | 103% |
| CCOCCn1cc(C(=O)Nc2ccc(-n3nc(-c4cccnc4)cc3C(F)(F)F)cn2)ccc1=O | cell-free assay | – | competition with immobilised ligand | 1 µM | remaining binding | 79% |
| Cc1ccc(Nc2nccc(N(C)c3ccc4c(C)n(C)nc4c3)n2)cc1S(N)(=O)=O | cell-free assay | inhibitor | – | 10 µM | inhibition | 17% |
